Assay results reported in ChEMBL document CHEMBL1149314, “Synthesis of AZT 5'-triphosphate mimics and their inhibitory effects on HIV-1 reverse transcriptase” (J Med Chem, 2004).

Legend:
[1] = (§1) Stability in fetal calf serum at 500 uM at 37 degC; format: ADME, cell-free, Bos taurus; conditions: cattle, fetal calf serum
Outline: (§2)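 Fetal calf serum at 10% v/v final, with 500 µM nucleotide mimic in 50 mM Tris-HCl pH 7.4 and 0.1 mM MgCl2, at 37 °C. Timed aliquots were quenched in cold methanol, extracted, dried and run on ion-pair reverse-phase HPLC. Half-life came from remaining parent through 48 h, given as >48 h if over 50% remained; unmodified nucleoside triphosphates were positive controls.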

[2] = system: Human immunodeficiency virus 1; test: Inhibition of HIV1 reverse transcriptase at 0.5 uM
Outline: (§3)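 HIV reverse transcriptase (type B, 66 kDa subunit) at 2 nM with 1 µg/mL primed poly(A) RNA and 5 µM dTTP, in 50 mM Tris-HCl pH 8.1, 6.5 mM MgCl2, 100 mM NaCl and 10 mM DTT. Compounds were tested up to 500 µM final. Reactions were started with enzyme, run 10 min at 37 °C and stopped with EDTA. DNA was read by PicoGreen fluorescence (ex 480/em 538 nm), with no-enzyme or no-dTTP blanks. Percent inhibition was blank-corrected; Ki came from titration fitted to a competitive model.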

[3] = Stability in CEM cell extract; format: ADME; conditions: human, CEM (CCRF-CEM) cell extract
Outline: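 Clarified lysate of CEM cells (10^7 cells per 100 µL Tris/glycerol/Triton buffer, freeze-thaw lysed) at 50% v/v, with 500 µM nucleotide mimic in 50 mM Tris-HCl pH 7.4 and 0.1 mM MgCl2, at 37 °C. Samples were taken from 0 to 48 h into cold methanol, dried and analysed by ion-pair reverse-phase HPLC. Half-life came from remaining parent, given as >48 h if over 50% remained intact; unmodified NTPs were controls.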

[4] = Inhibition of HIV1 reverse transcriptase; design: species or system Human immunodeficiency virus 1; outline: as §3
[5] = system: Serum; test: as §1; format: ADME, cell-free, Bos taurus; conditions: cattle, serum, 500 µM; outline: as §2

In the case of `BP(=O)(OC[C@@H]1O[C@H](n2cc(C)c(=O)[nH]c2=O)C[C@H]1N=[N+]=[N-])OP(=O)(O)OP(=O)(O)O` (single isomer, unassigned; form 2), the half-life at 500 µM [1] is reported as 6 h.
With `Cc1cn([C@@H]2C[C@@H](N=[N+]=[N-])[C@H](COP(=O)(O)C(F)(F)P(=O)(O)OP(=O)(O)c3ccccc3)O2)c(=O)[nH]c1=O` the inhibition [2] was 11.5%.
Work on `BP(=O)(OC[C@@H]1O[C@H](n2cc(C)c(=O)[nH]c2=O)C[C@H]1N=[N+]=[N-])OP(=O)(O)C(F)(F)P(=O)(O)O` (single isomer, unassigned; diastereomer I) yielded a half-life at 500 µM [1] greater than 48 h, a half-life [3] greater than 48 h and a Ki [4] of 9.5 nM.
With `Cc1cn([C@H]2C[C@H](O)[C@@H](COP(=O)(O)OP(=O)(O)OP(=O)(O)O)O2)c(=O)[nH]c1=O` [DEOXYTHYMIDINE_TRIPHOSPHATE] the half-life at 500 µM [1] was 2 h.
`Cc1cn([C@@H]2C[C@@H](N=[N+]=[N-])[C@H](COP(=O)(O)OP(=O)(O)C(F)(F)P(=O)(O)O)O2)c(=O)[nH]c1=O` showed a Ki [4] of 41 nM.
Work on `BP(=O)(OC[C@@H]1O[C@H](n2cc(C)c(=O)[nH]c2=O)C[C@H]1N=[N+]=[N-])OP(=O)(O)C(F)P(=O)(O)O` (single isomer, unassigned; diastereomer IV) yielded an inhibition [2] of 49%.
For `Nc1ncnc2c1ncn2[C@@H]1O[C@H](COP(=O)(O)OP(=O)(O)OP(=O)(O)O)[C@@H](O)[C@H]1O` [ADENOSINE TRIPHOSPHATE], the half-life at 500 µM [1] was 2 h.
In the case of `COP(=O)(O)C(F)(F)P(=O)(O)OP(=O)(O)OC[C@@H]1O[C@H](n2cc(C)c(=O)[nH]c2=O)C[C@H]1N=[N+]=[N-]`, the Ki [4] is reported as 597 nM.
Work on `BP(=O)(OC[C@@H]1O[C@H](n2cc(C)c(=O)[nH]c2=O)C[C@H]1N=[N+]=[N-])OP(=O)(O)C(Cl)(Cl)P(=O)(O)O` (single isomer, unassigned; diastereomer II) yielded a half-life at 500 µM [1] greater than 48 h, a half-life [3] greater than 48 h and a Ki [4] of 74 nM.
With `Cc1cn([C@@H]2C[C@@H](N=[N+]=[N-])[C@H](COP(=O)(O)OP(=O)(O)C(F)(F)P(N)(=O)O)O2)c(=O)[nH]c1=O` the Ki [4] was 234 nM.
For `BP(=O)(OC[C@@H]1O[C@H](n2cc(C)c(=O)[nH]c2=O)C[C@H]1N=[N+]=[N-])OP(=O)(O)C(F)(F)P(=O)(O)O` (single isomer, unassigned; diastereomer II), the Ki [4] was 4560 nM.
With `Cc1cn([C@H]2C[C@H](N=[N+]=[N-])[C@@H](COP(=O)(O)OP(=O)(O)OP(=O)(O)O)O2)c(=O)[nH]c1=O` [ZIDOVUDINE TRIPHOSPHATE] the half-life at 500 µM [1] was 2 h and the Ki [4] was 8.4 nM.
In the case of `BP(=O)(OC[C@@H]1O[C@H](n2cc(C)c(=O)[nH]c2=O)C[C@H]1N=[N+]=[N-])OP(=O)(O)C(Cl)(Cl)P(=O)(O)O` (single isomer, unassigned), the t1/2 [5] is reported as 45 h and the Ki [4] is reported as 93 nM.
Work on `Cc1cn([C@@H]2C[C@@H](N=[N+]=[N-])[C@H](COP(=O)(O)OP(=O)(O)C(F)(F)P(=O)(O)N=[N+]=[N-])O2)c(=O)[nH]c1=O` yielded an inhibition [2] of 24%.
`Cc1cn([C@@H]2C[C@@H](N=[N+]=[N-])[C@H](COP(=S)(S)OP(=O)(O)C(F)(F)P(=O)(O)O)O2)c(=O)[nH]c1=O` (stereo partly drawn) showed an inhibition [2] of 19%.
In the case of `CCNP(=O)(O)C(F)(F)P(=O)(O)OP(=O)(O)OC[C@@H]1O[C@H](n2cc(C)c(=O)[nH]c2=O)C[C@H]1N=[N+]=[N-]`, the Ki [4] is reported as 415 nM.
`CNP(=O)(O)C(F)(F)P(=O)(O)OP(=O)(O)OC[C@@H]1O[C@H](n2cc(C)c(=O)[nH]c2=O)C[C@H]1N=[N+]=[N-]` showed a Ki [4] of 124 nM.
`Cc1cn([C@@H]2C[C@@H](N=[N+]=[N-])[C@H](COP(=O)(O)OP(=O)(O)C(F)(F)P(=O)(O)Oc3ccccc3)O2)c(=O)[nH]c1=O` showed a Ki [4] of 303 nM.
With `Cc1cn([C@@H]2C[C@@H](N=[N+]=[N-])[C@H](COP(=O)(O)OP(=O)(O)C(F)(F)P(=O)(O)Nc3ccccc3)O2)c(=O)[nH]c1=O` the Ki [4] was 254 nM.
`BP(=O)(OC[C@@H]1O[C@H](n2cc(C)c(=O)[nH]c2=O)C[C@H]1N=[N+]=[N-])OP(=O)(O)OP(=O)(O)O` (single isomer, unassigned; form 1) showed a t1/2 [5] of 6 h and a Ki [4] of 9.6 nM.
Compound `BP(=O)(OC[C@@H]1O[C@H](n2cc(C)c(=O)[nH]c2=O)C[C@H]1N=[N+]=[N-])OP(=O)(O)C(F)P(=O)(O)O` (single isomer, unassigned) has a Ki [4] of 27 nM.
